According to ChEMBL document CHEMBL4138288, “Crispenes F and G, cis-Clerodane Furanoditerpenoids from Tinospora crispa, Inhibit STAT3 Dimerization” (J Nat Prod, 2018):

Legend:
WI-38 = assay: Cytotoxicity against human WI38 cells assessed as reduction in cell viability at 100 uM after 24 hrs by MTT assay; format: cell-based; conditions: wi-38, 24 h
In short: (§1)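 Cells kept at 37 °C, 5% CO2. MDA-MB-231 were grown in DMEM with 10% FBS, 2 mM L-glutamine, NEAA and pen-strep, seeded at 2500 cells/well. A4 were grown in RPMI 1640 with 10% FBS and pen-strep, seeded at 5000 cells/well. WI-38 were grown in DMEM with 10% FBS, seeded at 5000 cells/well. Plates rested 24 h before compound was added in triplicate. MTT absorbance was read at 570 nm.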

MDA-MB-231 = assay: Cytotoxicity against human MDA-MB-231 cells assessed as reduction in cell viability after 24 hrs by MTT assay; format: functional, cell-based; conditions: MDA-MB-231, 24 h; in short: as §1
[1] = Inhibition of unphosphorylated STAT3 beta dimerization (unknown origin) expressed in Escherichia coli BL21 Rosetta cells after 5 mins by fluorescence polarization assay; design: species or system Homo sapiens
In short: (§2)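 Unphosphorylated STAT3βtc was expressed in E. coli with IPTG induction overnight at 21 °C, then purified by ion exchange. In PBS pH 7.4, 350 nM protein was mixed with 10 nM FAM-pYLPQTV (final). Base polarization was read, inhibitor was added, the plate was shaken 5 min and read again. % inhibition = (X−Y)/X×100, each term corrected for free probe.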

[2] = Inhibition of FAM-pYLPQTV binding to unphosphorylated STAT3 beta (unknown origin) expressed in Escherichia coli BL21 Rosetta cells after 5 mins by fluorescence polarization assay; design: species or system Homo sapiens; in short: as §2
Homo sapiens [3] = organism: Homo sapiens; assay: Inhibition of unphosphorylated STAT3 beta dimerization (unknown origin) expressed in Escherichia coli BL21 Rosetta cells at 100 uM after 5 mins by fluorescence polarization assay relative to STA-21
Homo sapiens [4] = organism: Homo sapiens; assay: Inhibition of unphosphorylated STAT3 beta dimerization (unknown origin) expressed in Escherichia coli BL21 Rosetta cells at 100 uM after 5 mins by fluorescence polarization assay relative to pYLKTKF
In short: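 Same STAT3βtc/FAM-pYLPQTV polarization displacement setup: 350 nM protein, 10 nM probe, PBS pH 7.4, 5 min after addition. Ligand tested at 100 μM. Its % inhibition (B) was expressed as B/A×100, where A is the % inhibition from 100 μM […], taken as 100%.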

[5] = Cytotoxicity against human A4 cells assessed as reduction in cell viability after 24 hrs by MTT assay; format: functional, cell-based; in short: as §1

Row | IC50 [1] | IC50 [2] | Compound | Activity (WI-38) | IC50 (MDA-MB-231) | inhibition (Homo sapiens [3]) | inhibition (Homo sapiens [4]) | IC50 [5]
1 | 42 µM | 42 µM | COC(=O)C1=C[C@H](O)C[C@H]2[C@@]1(C)C=C[C@](O)(C(=O)O)[C@@]2(C)CC(OC(C)=O)c1ccoc1 (stereo not given in full) | Non-Toxic | 10 µM | 119% | 60% | > 10 µM
2 | 17 µM | 17 µM | C[C@@]1(CC(O)c2ccoc2)C(C(=O)O)=CC[C@]2(C)[C@H]1[C@H]1C=C[C@@]2(O)C(=O)O1 (stereo not given in full) | Non-Toxic | 7.8 µM | 130% | 72% | > 10 µM
3 | – | – | C[C@H]1C[C@H]2OC(=O)[C@@]34O[C@@H]3CC[C@@H]([C@]1(C)CCC1=CCOC1=O)[C@@]24C | – | 5.4 µM | – | – | –
